Experimental data as given in ChEMBL document CHEMBL3616466, “Pyrazolo[3,4-h]quinolines promising photosensitizing agents in the treatment of cancer” (Eur J Med Chem, 2015).
Calls of active or inactive are those of the source. The calls are words filed in the database; no cut-off is given here.

Legend:
Jurkat [1] = assay: Photocytotoxicity against human Jurkat cells assessed as growth inhibition at 2.5 J/cm'2 irradiation for 30 mins followed by drug treated for 72 hrs by MTT assay; assay type: functional; conditions: light or radiation study
Summary of the method: (§1)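 Cells seeded at 5 × 10³ per well and pre-incubated 24 h. Drug dilutions in HBSS (pH 7.2, from DMSO stock) added for 30 min at 37 °C, then UV-A irradiation at the stated dose. Drug solution then replaced with culture medium and plates incubated 72 h. Viability by MTT; GI50 from concentration series.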

Jurkat [2] = assay: Photocytotoxicity against human Jurkat cells assessed as growth inhibition at 1.25 J/cm'2 irradiation for 30 mins followed by drug treated for 72 hrs by MTT assay; assay type: functional; conditions: light or radiation study; summary of the method: as §1
HL-60 [3] = assay: Photocytotoxicity against human HL60 cells assessed as growth inhibition at 2.5 J/cm'2 irradiation for 30 mins followed by drug treated for 72 hrs by MTT assay; assay type: functional; conditions: HL-60, light or radiation study; summary of the method: as §1
HL-60 [4] = assay: Photocytotoxicity against human HL60 cells assessed as growth inhibition at 1.25 J/cm'2 irradiation for 30 mins followed by drug treated for 72 hrs by MTT assay; assay type: functional; conditions: HL-60, light or radiation study; summary of the method: as §1
MCF7 [5] = assay: Photocytotoxicity against human MCF7 cells assessed as growth inhibition at 3.75 J/cm'2 irradiation for 30 mins followed by drug treated for 72 hrs by MTT assay; assay type: functional; conditions: MCF7, light or radiation study; summary of the method: as §1
MCF7 [6] = assay: Photocytotoxicity against human MCF7 cells assessed as growth inhibition at 2.5 J/cm'2 irradiation for 30 mins followed by drug treated for 72 hrs by MTT assay; assay type: functional; conditions: MCF7, light or radiation study; summary of the method: as §1
A549 [7] = assay: Photocytotoxicity against human A549 cells assessed as growth inhibition at 3.75 J/cm'2 irradiation for 30 mins followed by drug treated for 72 hrs by MTT assay; assay type: functional; conditions: A549, light or radiation study; summary of the method: as §1
A549 [8] = assay: Photocytotoxicity against human A549 cells assessed as growth inhibition at 2.5 J/cm'2 irradiation for 30 mins followed by drug treated for 72 hrs by MTT assay; assay type: functional; conditions: A549, light or radiation study; summary of the method: as §1
LoVo [9] = assay: Photocytotoxicity against human LoVo cells assessed as growth inhibition at 3.75 J/cm'2 irradiation for 30 mins followed by drug treated for 72 hrs by MTT assay; assay type: functional; conditions: light or radiation study; summary of the method: as §1
LoVo [10] = assay: Photocytotoxicity against human LoVo cells assessed as growth inhibition at 2.5 J/cm'2 irradiation for 30 mins followed by drug treated for 72 hrs by MTT assay; assay type: functional; conditions: light or radiation study; summary of the method: as §1
A549 [11] = assay: Photocytotoxicity against human A549 cells assessed as inhibition of colony formation at 2.5 J/cm'2 irradiation after 1 to 2 weeks using crystal violet staining by optical microscopy; assay type: functional, cell-based
Summary of the method: (§2)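 A-549 cells (10 × 10³) plated in dishes. After 24 h, irradiated at 2.5 J/cm² with compound at varying concentrations. Medium replaced, then cultured 1–2 weeks with medium changes every 2–3 days. Stained with crystal violet; colonies of ≥50 cells counted visually. Expressed as % of untreated cells; mean ± SEM of three experiments.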

[12] = Induction of singlet oxygen generation measured after UV-A irradiation by RNO bleaching assay; assay type: physicochemical
Summary of the method: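 Compound (2.2 × 10⁻⁵ M), RNO (4 × 10⁻⁵ M) and imidazole (4 × 10⁻⁵ M) in phosphate buffer pH 7.3 irradiated with increasing UV-A doses. Absorbance read at 440 nm; reported as % RNO bleaching.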

[13] = Induction of superoxide anion generation measured after UV-A irradiation by NBT reduction assay; assay type: physicochemical
Summary of the method: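 Compound (10⁻⁵ M) with nitroblue tetrazolium (1.6 × 10⁻⁴ M) in carbonate buffer pH 10 irradiated with increasing UV-A doses. Absorbance at 560 nm followed as the superoxide read-out.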

Jurkat [14] = assay: Induction of apoptosis in human Jurkat cells assessed as reduction in alive cells using Annexin-V and propidium iodide staining at 1 to 2 uM measured 24 hrs post 2.5 J/cm'2 irradiation by flow cytometry analysis; assay type: functional, cell-based
Summary of the method: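 Jurkat cells irradiated (2.5 J/cm²) with compound at 1 or 2 µM. After 24 h, co-stained with Annexin V-FITC and PI and analysed by flow cytometry (excitation 488 nm; emission 525 and 585 nm). Mean of three independent experiments.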

Jurkat [15] = assay: Induction of apoptosis in human Jurkat cells assessed as increase in cleaved caspase 3 level at 1 uM measured 24 hrs post 2.5 J/cm'2 irradiation by Western blot analysis; assay type: functional, cell-based
Summary of the method: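 Jurkat cells irradiated (2.5 J/cm²) with compound at 1 µM. At 24 h, cells washed in cold PBS and lysed on ice for 20 min. 20 µg protein run on 8–16% gradient gels and transferred to nitrocellulose. Probed with rabbit anti-caspase-3 and β-actin (1:1000, 2 h), then peroxidase anti-rabbit IgG; ECL detection.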

Jurkat [16] = assay: Induction of apoptosis in human Jurkat cells assessed as reduction in mitochondrial potential at 1 to 2 uM using JC-1 staining measured 24 hrs post 2.5 J/cm'2 irradiation by FACS assay; assay type: functional, cell-based
Summary of the method: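 At 24 h after 2.5 J/cm² irradiation with compound at 1 or 2 µM, Jurkat cells were pelleted and resuspended in HBSS with 1 µM JC-1. After 10 min at 37 °C, fluorescence read at 530 and 590 nm by flow cytometry. Mean ± SEM, n=3.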

Jurkat [17] = assay: Induction of apoptosis in human Jurkat cells assessed as ROS production at 1 to 2 uM using HE and DCFDA staining measured 24 hrs post 2.5 J/cm'2 irradiation by FACS assay; assay type: functional, cell-based
Jurkat [18] = assay: Induction of apoptosis in human Jurkat cells assessed as lysosome death at 1 to 2 uM using acridine orange staining measured 24 hrs post 2.5 J/cm'2 irradiation by flow cytometry; assay type: functional, cell-based
Escherichia coli = assay: Induction of DNA damage in Escherichia coli pBR322 DNA measured at 7.5 J/cm'2 UV-A irradiation by neutral agarose electrophoresis
Summary of the method: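 pBR322 plasmid (100 ng) in 10 mM phosphate buffer pH 7.2 irradiated at 7.5 J/cm² UV-A with compound at a compound/DNA ratio of 3/1. Aliquots incubated at 37 °C with Fpg or Endo III. Run on 1% agarose in TAE at 70 V for 4 h; supercoiled, open circular and linear bands quantified.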

Jurkat [19] = assay: Induction of lipid peroxidation in human Jurkat cells at 2 uM measured 24 hrs post 2.5 J/cm'2 irradiation by TBA assay; assay type: functional, cell-based
Summary of the method: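 TBA test for TBARS performed on supernatant medium and on cell lysates 24 h post-irradiation. Mean ± SEM of three experiments.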

A549 [20] = assay: Photocytotoxicity against human A549 cells assessed as inhibition of colony formation at 0.0625 to 0.5 uM measured 24 hrs post 2.5 J/cm'2 irradiation after 1 to 2 weeks by optical microscopy; assay type: functional, cell-based; summary of the method: as §2
MCF7 [21] = assay: Ratio of angelicin GI50 to compound GI50 for human MCF7 cells assessed as growth inhibition at 3.75 J/cm'2 irradiation for 30 mins followed by drug treated for 72 hrs by MTT assay; assay type: functional
Summary of the method: (§3)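 Cells were pre-incubated 30 min at 37 °C with drug in HBSS, irradiated, then drug replaced with medium. Ratio is angelicin GI50 divided by compound GI50.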

LoVo [22] = assay: Ratio of angelicin GI50 to compound GI50 for human LoVo cells assessed as growth inhibition at 3.75 J/cm'2 irradiation for 30 mins followed by drug treated for 72 hrs by MTT assay; assay type: functional; summary of the method: as §3
Jurkat [23] = assay: Cytotoxicity against human Jurkat cells assessed as growth inhibition after 72 hrs by MTT assay; assay type: functional
HL-60 [24] = assay: Cytotoxicity against human HL60 cells assessed as growth inhibition after 72 hrs by MTT assay; assay type: functional; conditions: HL-60, 72 h
A549 [25] = assay: Cytotoxicity against human A549 cells assessed as growth inhibition after 72 hrs by MTT assay; assay type: functional; conditions: A549, 72 h
Summary of the method: (§4)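 Cells (5 × 10³ per well) pre-incubated 24 h at 37 °C, 5% CO₂, then exposed in the dark to serial concentrations diluted from DMSO stock into complete medium for 72 h at 37 °C. Viability read by MTT; GI50 derived. LoVo in Ham's F-12, MCF-7 and A-549 in DMEM, all with 10% FBS and penicillin/streptomycin.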

MCF7 [26] = assay: Cytotoxicity against human MCF7 cells assessed as growth inhibition after 72 hrs by MTT assay; assay type: functional; conditions: MCF7, 72 h; summary of the method: as §4
LoVo [27] = assay: Cytotoxicity against human LoVo cells assessed as growth inhibition after 72 hrs by MTT assay; assay type: functional; summary of the method: as §4

With COc1ccc(-n2ncc3c2ccc2cc(S(=O)(=O)c4ccccc4)c(=O)n(C)c23)cc1 the GI50 (Jurkat [1]) was 250 nM, the GI50 (Jurkat [2]) was 580 nM and the GI50 (HL-60 [3]) was 440 nM. The GI50 (HL-60 [4]) was 610 nM, the GI50 (MCF7 [5]) was 140 nM and the GI50 (MCF7 [6]) was 290 nM. The GI50 (A549 [7]) was 80 nM, the GI50 (A549 [8]) was 270 nM and the GI50 (LoVo [9]) was 90 nM. The GI50 (LoVo [10]) was 190 nM, the Activity (A549 [11]) was “Dose-dependent effect” and the Activity [12] was “Active”. For the same compound, the Activity [13] was “Active”, the Activity (Jurkat [14]) was “Active” and the Activity (Jurkat [15]) was “Active”. For the same compound, the Activity (Jurkat [16]) was “Active”, the Activity (Jurkat [17]) was “Active” and the Activity (Jurkat [18]) was “Active”. The Activity (Escherichia coli) was “inactive”, the Activity (Jurkat [19]) was “Active” and the Activity (A549 [20]) was “Dose-dependent effect”. For the same compound, the “Ratio IC50” value (MCF7 [21]) was 10, the “Ratio IC50” value (LoVo [22]) was 12 and the GI50 (Jurkat [23]) was greater than 20000 nM. The GI50 (HL-60 [24]) was greater than 20000 nM, the GI50 (A549 [25]) was greater than 20000 nM and the GI50 (MCF7 [26]) was 9600 nM. The GI50 (LoVo [27]) was greater than 20000 nM.
